Results pooled from the literature.
Protocols differ between the studies behind these lines.
Target: Homeodomain-interacting protein kinase 4 (HIPK4, Homo sapiens, UniProt Q8NE63)
Sequence (Q8NE63 1-616, as in one of the studies): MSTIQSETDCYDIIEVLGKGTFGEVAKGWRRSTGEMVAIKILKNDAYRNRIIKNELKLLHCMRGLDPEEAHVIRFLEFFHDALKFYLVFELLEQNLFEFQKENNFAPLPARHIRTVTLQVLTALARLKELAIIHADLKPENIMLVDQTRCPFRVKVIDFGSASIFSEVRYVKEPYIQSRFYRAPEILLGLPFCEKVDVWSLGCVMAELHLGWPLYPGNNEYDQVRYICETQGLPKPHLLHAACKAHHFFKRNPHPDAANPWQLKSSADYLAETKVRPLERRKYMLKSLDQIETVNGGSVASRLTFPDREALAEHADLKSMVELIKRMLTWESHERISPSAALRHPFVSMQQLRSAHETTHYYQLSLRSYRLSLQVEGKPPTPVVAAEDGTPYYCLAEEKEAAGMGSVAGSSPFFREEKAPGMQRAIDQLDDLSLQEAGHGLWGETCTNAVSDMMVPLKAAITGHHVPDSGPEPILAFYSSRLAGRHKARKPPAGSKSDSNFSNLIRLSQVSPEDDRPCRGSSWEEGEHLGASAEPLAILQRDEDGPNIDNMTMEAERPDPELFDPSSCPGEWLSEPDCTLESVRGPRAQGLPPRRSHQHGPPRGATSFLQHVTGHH

Structure (SMILES)	observed	mode	technique	concentration	endpoint	value
O=C(O)c1ccc2c(c1)nc(NCc1ccccc1)c1ccncc12	enzyme activity	inhibitor	radiometric	1 µM	remaining activity	33%
CC(C)CC(=O)N1CCc2nc(-c3ccc(Br)cc3)nc(N(C)Cc3ccccc3)c2C1	cell-free assay	–	competition with immobilised ligand	0.1 µM	remaining binding	61%
O=C(O)c1ccc2c(c1)nc(Nc1ccc3ccccc3c1)c1ccncc12	enzyme activity	inhibitor	radiometric	1 µM	remaining activity	-10%
Nc1ncnc2occ(-c3ccc(NC(=O)Nc4cc(C(F)(F)F)ccc4F)cc3)c12	cell-free assay	inhibitor	–	20 µM	remaining signal	0.95%
CNC(=O)c1cc(Oc2ccc(NC(=O)Nc3ccc(Cl)c(C(F)(F)F)c3)cc2)ccn1	cell-free assay	–	–	0.5 µM	remaining signal	4.85%
CCCOc1ccc([C@H]2[C@H](C(=O)O)[C@@H](c3ccc4c(c3)OCO4)CN2CC(=O)Nc2c(CC)cccc2CC)cc1	cell-free assay	–	competition with immobilised ligand	1 µM	remaining binding	70%
O=C(O)c1ccc2c(c1)nc(Nc1ccc(F)c(Cl)c1)c1ncncc12	enzyme activity	inhibitor	radiometric	1 µM	remaining activity	6%
COc1cc2c(N3CCN(C(=O)Nc4ccc(OC(C)C)cc4)CC3)ncnc2cc1OCCCN1CCCCC1	cell-free assay	–	–	0.5 µM	remaining signal	99.5%
O=C(O)c1ccc2c(c1)nc(Nc1ccc3ccccc3c1)c1ncncc12	enzyme activity	inhibitor	radiometric	1 µM	remaining activity	109%
O=C1Nc2ccc(Cl)cc2C1=Cc1cc(Cl)c(O)c(Cl)c1	cell-free assay	–	–	0.5 µM	remaining signal	88.4%
CC(=O)c1c(NS(C)(=O)=O)c2cc(-c3ccc(Cl)cc3)c(-c3ccc(Cl)cc3Cl)nc2n(C)c1=O	cell-free assay	–	competition with immobilised ligand	1 µM	remaining binding	93%
COc1cc2ncnc(Nc3ccc(Oc4ccccc4)cc3C)c2cc1OC	enzyme activity	inhibitor	–	1 µM	inhibition	4%
CNC(=O)Nc1ccc2c(c1)CC[C@@]21OC(=O)N(CC(=O)N(Cc2ccc(F)cc2)[C@@H](C)C(F)(F)F)C1=O	cell-free assay	–	competition with immobilised ligand	1 µM	remaining binding	97%
COc1cccc(Nc2nc3cc(C(=O)O)ccc3c3cnccc23)c1	enzyme activity	inhibitor	radiometric	1 µM	remaining activity	-14%
CCOc1cc(-c2nncn2C)ccc1Nc1ncc2cc(C)nc(NCC(C)(C)C)c2n1	enzyme activity	inhibitor	FRET	1 µM	inhibition	< 15%
O=C(O)c1ccc2c(c1)nc(NCCc1cccc(F)c1)c1ncncc12	enzyme activity	inhibitor	radiometric	1 µM	remaining activity	10%
N#CC1(c2ccccn2)CCN(Cc2cc(C(=O)N3CCCC3)c(=O)n3ccccc23)CC1	cell-free assay	–	competition with immobilised ligand	1 µM	remaining binding	67%
Cc1ccc(NC(=O)c2ccc(CN3CCN(C)CC3)cc2)cc1Nc1nc(-c2cccnc2)cs1	cell-free assay	–	–	0.5 µM	remaining signal	101%
CS(=O)(=O)N1CCCC(NC(=O)[C@H](CCC2CCCCC2)NC(=O)c2ccc(CNC(=O)c3cnc4ccccn34)cc2)C1 (some centres unmarked)	cell-free assay	–	competition with immobilised ligand	0.1 µM	remaining binding	88%
O=C(Nc1cnn(-c2csc(C(=O)NC3COC3)c2)c1)Nc1c(F)cccc1Cl	enzyme activity	inhibitor	–	5 µM	remaining activity	111%
